What was measured:
[1] = molecular target: T1, Neuropeptide Y receptor type 5 (Homo sapiens, UniProt Q15761); test: Displacement of [125I]PYY from human recombinant neuropeptide Y5 receptor expressed in thymidine kinase-deficient mouse LM cells; format: cell-based
T1 sequence (Q15761 whole entry): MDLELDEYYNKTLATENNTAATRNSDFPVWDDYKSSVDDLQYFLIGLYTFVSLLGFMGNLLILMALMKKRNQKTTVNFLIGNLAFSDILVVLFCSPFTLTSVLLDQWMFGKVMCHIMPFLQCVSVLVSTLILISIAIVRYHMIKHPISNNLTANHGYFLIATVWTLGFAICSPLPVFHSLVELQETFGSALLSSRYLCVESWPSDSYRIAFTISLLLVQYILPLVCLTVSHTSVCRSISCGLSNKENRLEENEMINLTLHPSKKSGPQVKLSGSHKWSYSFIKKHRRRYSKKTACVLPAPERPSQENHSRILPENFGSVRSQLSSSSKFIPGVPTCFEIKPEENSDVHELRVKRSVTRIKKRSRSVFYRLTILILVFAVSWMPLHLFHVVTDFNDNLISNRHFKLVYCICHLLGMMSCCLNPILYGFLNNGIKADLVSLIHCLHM
How it was run: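 [125I]PYY displacement in membranes of LMtk- cells expressing recombinant human Y5 receptor; IC50 determined.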

[2] = Plasma concentration in Sprague-Dawley rat at 10 mg/kg, po after 2 hrs; format: ADME, organism-based; set-up: dose 10 mg/kg, route oral
How it was run: (§1)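 Rats dosed orally at 10 mg/kg; plasma, brain (nmol/g) and CSF levels measured 2 h post-dose. Brain-to-plasma and CSF-to-brain ratios were calculated from these levels.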

[3] = system: Brain; test: Drug level in Sprague-Dawley rat brain at 10 mg/kg, po after 2 hrs; format: ADME, organism-based; set-up: dose 10 mg/kg, route oral; settings: in vivo; how it was run: as §1
[4] = Ratio of drug level in brain to plasma of Sprague-Dawley rat at 10 mg/kg, po after 2 hrs; format: ADME, organism-based; set-up: dose 10 mg/kg, route oral; settings: read-out: BPR; how it was run: as §1
[5] = Ratio of drug level in cerebrospinal fluid to brain of Sprague-Dawley rat at 10 mg/kg, po after 2 hrs; format: ADME, organism-based, CSF/Brain; set-up: dose 10 mg/kg, route oral; settings: in vivo; how it was run: as §1
[6] = Drug level in Sprague-Dawley rat cerebrospinal fluid at 10 mg/kg, po after 2 hrs; format: ADME, organism-based; set-up: dose 10 mg/kg, route oral; settings: read-out: Drug uptake; how it was run: as §1
[7] = molecular target: T1, Neuropeptide Y receptor type 5; test: Antagonist activity at human recombinant neuropeptide Y5 receptor expressed in thymidine kinase-deficient mouse LM cells assessed as inhibition of neuropeptide-induced increase in intracellular calcium level; format: functional, cell-based
[8] = molecular target: Neuropeptide Y receptor type 4 (Homo sapiens) (UniProt P50391); test: Binding affinity to human neuropeptide Y4 receptor
Sequence of Neuropeptide Y receptor type 4 (Homo sapiens) (P50391 whole entry): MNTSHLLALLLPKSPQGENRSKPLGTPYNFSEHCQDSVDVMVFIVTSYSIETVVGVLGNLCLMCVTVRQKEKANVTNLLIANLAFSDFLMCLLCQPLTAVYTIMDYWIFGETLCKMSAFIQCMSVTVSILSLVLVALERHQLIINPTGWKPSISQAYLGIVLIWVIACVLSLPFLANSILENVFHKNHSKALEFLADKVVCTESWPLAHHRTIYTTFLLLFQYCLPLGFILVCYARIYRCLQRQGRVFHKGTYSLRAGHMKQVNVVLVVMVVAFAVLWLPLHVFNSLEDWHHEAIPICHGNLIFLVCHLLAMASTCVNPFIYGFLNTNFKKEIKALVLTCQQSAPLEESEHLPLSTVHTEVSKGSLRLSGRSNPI

[9] = molecular target: T2, Neuropeptide Y receptor type 1 (Homo sapiens) (UniProt P25929); test: Binding affinity to human neuropeptide Y1 receptor
T2 sequence (whole entry): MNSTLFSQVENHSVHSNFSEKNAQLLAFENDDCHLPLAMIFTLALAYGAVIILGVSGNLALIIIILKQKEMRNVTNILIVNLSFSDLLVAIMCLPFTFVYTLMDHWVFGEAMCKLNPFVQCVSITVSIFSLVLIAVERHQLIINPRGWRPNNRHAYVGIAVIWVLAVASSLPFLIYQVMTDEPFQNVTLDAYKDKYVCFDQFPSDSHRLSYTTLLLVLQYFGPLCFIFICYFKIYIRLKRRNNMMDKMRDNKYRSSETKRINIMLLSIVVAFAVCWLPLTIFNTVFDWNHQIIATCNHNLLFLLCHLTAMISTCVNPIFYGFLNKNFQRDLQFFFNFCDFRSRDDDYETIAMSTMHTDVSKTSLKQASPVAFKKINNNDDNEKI

[10] = system: Rattus norvegicus; test: Inhibition of D-Trp34NPY-induced food intake in Sprague-Dawley rat at 10 mg/kg, po administered 2 hrs before D-Trp34NPY challenge measured for 2 hrs; format: functional; set-up: scale not given: the % may be the effect or the level left
How it was run: (§2)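 Oral dosing 2 h before third-ventricle injection of D-Trp34NPY, with artificial CSF as vehicle control. Cumulative food intake was recorded over the following 2 h. Data are mean ± SEM, n = 7–8, with P < 0.05 versus the agonist-only group.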

[11] = molecular target: T3, Neuropeptide Y receptor type 2 (Homo sapiens) (UniProt P49146); test: Binding affinity to human neuropeptide Y2 receptor
T3 sequence (whole entry): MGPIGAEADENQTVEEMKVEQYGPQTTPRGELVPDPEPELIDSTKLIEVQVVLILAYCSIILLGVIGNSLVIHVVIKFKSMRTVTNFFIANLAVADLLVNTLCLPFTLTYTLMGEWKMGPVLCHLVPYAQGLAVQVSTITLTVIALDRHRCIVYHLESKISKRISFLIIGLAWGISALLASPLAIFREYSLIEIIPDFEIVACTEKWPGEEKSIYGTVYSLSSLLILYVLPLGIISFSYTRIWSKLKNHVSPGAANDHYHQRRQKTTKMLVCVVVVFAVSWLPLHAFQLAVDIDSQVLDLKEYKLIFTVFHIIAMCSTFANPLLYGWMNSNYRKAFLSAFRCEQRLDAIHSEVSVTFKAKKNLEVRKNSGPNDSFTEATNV

[12] = system: Rattus norvegicus; test: Inhibition of D-Trp34NPY-induced food intake in Sprague-Dawley rat at 3 mg/kg, po administered 2 hrs before D-Trp34NPY challenge measured for 2 hrs; format: functional; set-up: scale not given: the % may be the effect or the level left; how it was run: as §2
[13] = system: Rattus norvegicus; test: Inhibition of D-Trp34NPY-induced food intake in Sprague-Dawley rat at 30 mg/kg, po administered 2 hrs before D-Trp34NPY challenge measured for 2 hrs; format: functional; set-up: scale not given: the % may be the effect or the level left; how it was run: as §2

| IC50 [1] | Compound | also measured |
| --- | --- | --- |
| 300 nM | Nc1cccc(C2=NC(c3ccc(F)cc3)(c3ccc(F)cc3)CN2)c1 |  |
| 2 nM | N#Cc1ccnc(C2=NC(c3ccc(F)cc3)(c3ccc(F)cc3)CN2)c1 | concentration at 2 h [2]: 1300 nM; Drug uptake [3]: 6.4 nmol/g; Kp at 2 h [4]: 4.9; Ratio [5]: 0.004; concentration at 2 h [6]: 25 nM |
| 8.1 nM | O=c1cccc(C2=NC(c3ccc(F)cc3)(c3ccc(F)cc3)CN2)[nH]1 |  |
| 54 nM | c1ccc(C2=NC(c3ccccc3)(c3ccccc3)CN2)cc1 |  |
| 5.4 nM | Fc1ccc(C2(c3ccc(F)cc3)CNC(c3cccc(Cl)c3)=N2)cc1 |  |
| 59 nM | OCc1cccc(C2=NC(c3ccc(F)cc3)(c3ccc(F)cc3)CN2)c1 |  |
| 9.2 nM | CS(=O)(=O)c1cccc(C2=NC(c3ccc(F)cc3)(c3ccc(F)cc3)CN2)c1 |  |
| 93 nM | Fc1ccc(C2(c3ccc(F)cc3)CNC(c3ccsc3)=N2)cc1 |  |
| 4.8 nM | N#Cc1cc(C2=NC(c3ccc(F)cc3)(c3ccc(F)cc3)CN2)ccn1 |  |
| 51 nM | COc1cccc(C2=NC(c3ccc(F)cc3)(c3ccc(F)cc3)CN2)c1 |  |
| 54 nM | Fc1ccc(C2(c3ccc(F)cc3)CNC(c3cccs3)=N2)cc1 |  |
| > 1000 nM | CN(C)c1cccc(C2=NC(c3ccc(F)cc3)(c3ccc(F)cc3)CN2)c1 |  |
| 10 nM | Fc1ccc(C2(c3ccc(F)cc3)CNC(c3cccc(F)c3)=N2)cc1 |  |
| 6.2 nM | Fc1ccc(C2(c3ccc(F)cc3)CNC(c3cccc(C(F)(F)F)c3)=N2)cc1 |  |
| 4.3 nM | Fc1ccc(C2(c3ccc(F)cc3)CNC(c3cnccn3)=N2)cc1 | IC50 [7]: 2.4 nM; Activity [8]: > 10 µM; concentration at 2 h [2]: 1200 nM; Activity [9]: > 10 µM; Activity [10]: 42%; Drug uptake [3]: 5.9 nmol/g; Activity [11]: > 10 µM; Kp at 2 h [4]: 4.9; Activity [12]: 20%; Activity [13]: 60%; Ratio [5]: 0.01; concentration at 2 h [6]: 64 nM |
| 17 nM | N#Cc1cncc(C2=NC(c3ccc(F)cc3)(c3ccc(F)cc3)CN2)c1 |  |
| 32 nM | Fc1ccc(C2(c3ccc(F)cc3)CNC(c3ccccc3)=N2)cc1 |  |

| IC50 [1] | Compound | also measured |
| --- | --- | --- |
| 2.7 nM | N#Cc1cccc(C2=NC(c3ccc(F)cc3)(c3ccc(F)cc3)CN2)c1 | concentration at 2 h [2]: 1400 nM; Drug uptake [3]: 8.1 nmol/g; Kp at 2 h [4]: 5.8; Ratio [5]: 0.003; concentration at 2 h [6]: 27 nM |
| 270 nM | COC(=O)c1cccc(C2=NC(c3ccc(F)cc3)(c3ccc(F)cc3)CN2)c1 |  |
| 350 nM | Fc1ccc(C2(c3ccc(F)cc3)CNC(c3ncccn3)=N2)cc1 |  |
| 4.3 nM | O=[N+]([O-])c1cccc(C2=NC(c3ccc(F)cc3)(c3ccc(F)cc3)CN2)c1 |  |
| 160 nM | Fc1ccc(C2(c3ccc(F)cc3)CNC(c3ccncc3)=N2)cc1 |  |
| 44 nM | CC(=O)c1cccc(C2=NC(c3ccc(F)cc3)(c3ccc(F)cc3)CN2)c1 |  |
| 30 nM | Cc1cccc(C2=NC(c3ccc(F)cc3)(c3ccc(F)cc3)CN2)c1 |  |
| 4.8 nM | Fc1ccc(C2(c3ccc(F)cc3)CNC(c3cccc(Br)c3)=N2)cc1 |  |
| 8.7 nM | O=Cc1cccc(C2=NC(c3ccc(F)cc3)(c3ccc(F)cc3)CN2)c1 |  |
| 130 nM | Fc1ccc(C2(c3ccc(F)cc3)CNC(c3ccc(Cl)cc3)=N2)cc1 |  |
| 160 nM | Fc1ccc(C2(c3ccc(F)cc3)CNC(c3ccccn3)=N2)cc1 |  |
| 39 nM | N#Cc1cccc(C2=NC(c3ccc(F)cc3)(c3ccc(F)cc3)CN2)n1 |  |
| 47 nM | Fc1ccc(C2(c3ccc(F)cc3)CNC(c3cncnc3)=N2)cc1 |  |
| 560 nM | Fc1ccc(C2(c3ccc(F)cc3)CNC(c3cccnn3)=N2)cc1 |  |
| 7.2 nM | Fc1ccc(C2(c3ccc(F)cc3)CNC(c3cccnc3)=N2)cc1 |  |
| 160 nM | Fc1ccc(C2(c3ccc(F)cc3)CNC(c3ccc(C(F)(F)F)cc3)=N2)cc1 |  |
| 630 nM | Fc1ccc(C2(c3ccc(F)cc3)CNC(c3ccccc3Cl)=N2)cc1 |  |
